Reference: the M2OR odorant receptor database
Numbering of substitutions follows the chain as printed.

How the values were obtained:
Conditions in all cases: stereoisomer not certain
[1] = biological target: T1, OR2A12 (Homo sapiens) (UniProt Q8NGT7)
T1 sequence (whole entry): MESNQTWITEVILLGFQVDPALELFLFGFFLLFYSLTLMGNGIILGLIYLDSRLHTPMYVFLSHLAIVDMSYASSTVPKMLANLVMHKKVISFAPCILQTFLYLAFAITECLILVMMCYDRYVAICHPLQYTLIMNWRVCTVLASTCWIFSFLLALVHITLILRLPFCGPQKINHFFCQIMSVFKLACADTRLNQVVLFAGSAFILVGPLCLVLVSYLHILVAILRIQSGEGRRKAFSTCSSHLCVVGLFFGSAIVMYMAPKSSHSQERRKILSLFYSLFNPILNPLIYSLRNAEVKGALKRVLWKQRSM
In short: (§1)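 Values were gathered from published papers (main text and supplementary material), with extra details requested from the original authors when needed, and checked for typos and inconsistencies. Each receptor–molecule pair is called responsive (active) if the original authors judged the measured signal statistically different from baseline, and non-responsive (inactive) otherwise. Assay methods varied by source, often transient mammalian cell-line luciferase assays. Recorded details include cell line, G-protein, co-transfected protein and tags.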

[2] = biological target: T2, OR2A14 (Homo sapiens) (UniProt Q96R47)
T2 sequence (whole entry): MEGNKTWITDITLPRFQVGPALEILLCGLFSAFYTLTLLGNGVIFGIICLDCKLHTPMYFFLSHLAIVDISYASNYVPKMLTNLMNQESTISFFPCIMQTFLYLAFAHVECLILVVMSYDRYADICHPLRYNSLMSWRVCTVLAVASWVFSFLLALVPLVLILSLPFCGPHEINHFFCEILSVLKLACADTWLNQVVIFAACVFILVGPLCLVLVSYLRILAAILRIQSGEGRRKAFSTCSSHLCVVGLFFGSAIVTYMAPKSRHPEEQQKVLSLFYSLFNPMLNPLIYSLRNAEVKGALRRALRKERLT
In short: as §1

[3] = biological target: T3, OR2A2 (Homo sapiens) (UniProt Q6IF42)
T3 sequence (whole entry): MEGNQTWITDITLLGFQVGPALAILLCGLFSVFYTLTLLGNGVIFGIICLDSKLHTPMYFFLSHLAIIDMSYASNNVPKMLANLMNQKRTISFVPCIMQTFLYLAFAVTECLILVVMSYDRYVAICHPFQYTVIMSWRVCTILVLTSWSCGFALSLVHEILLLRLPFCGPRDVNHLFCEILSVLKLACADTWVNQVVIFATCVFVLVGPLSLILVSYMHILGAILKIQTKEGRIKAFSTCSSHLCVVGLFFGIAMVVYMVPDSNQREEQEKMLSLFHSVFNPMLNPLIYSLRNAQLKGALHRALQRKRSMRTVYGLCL
In short: as §1

[4] = biological target: T4, OR2A25 (Homo sapiens) (UniProt A4D2G3)
T4 sequence (whole entry): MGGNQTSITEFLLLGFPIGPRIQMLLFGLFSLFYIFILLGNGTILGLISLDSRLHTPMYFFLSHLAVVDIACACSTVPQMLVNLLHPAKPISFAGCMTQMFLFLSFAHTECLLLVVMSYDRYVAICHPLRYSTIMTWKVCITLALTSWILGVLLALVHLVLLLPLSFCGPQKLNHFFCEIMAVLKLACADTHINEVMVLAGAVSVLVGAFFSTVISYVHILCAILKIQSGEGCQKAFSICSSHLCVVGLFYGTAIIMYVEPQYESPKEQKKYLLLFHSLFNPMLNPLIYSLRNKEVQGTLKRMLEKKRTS
In short: as §1

[5] = biological target: T5, OR2A4 (Homo sapiens) (UniProt O95047)
T5 sequence (whole entry): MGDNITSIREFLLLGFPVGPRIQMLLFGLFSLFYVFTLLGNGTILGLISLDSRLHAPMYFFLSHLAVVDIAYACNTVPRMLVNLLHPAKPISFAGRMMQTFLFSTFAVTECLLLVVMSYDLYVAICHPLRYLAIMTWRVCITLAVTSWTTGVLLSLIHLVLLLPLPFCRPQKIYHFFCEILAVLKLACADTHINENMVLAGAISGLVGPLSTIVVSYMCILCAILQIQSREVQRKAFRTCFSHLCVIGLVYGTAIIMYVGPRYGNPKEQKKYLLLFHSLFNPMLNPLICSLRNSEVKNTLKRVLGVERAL
In short: as §1

[6] = biological target: T6, OR2A5 (Homo sapiens) (UniProt Q96R48)
T6 sequence (whole entry): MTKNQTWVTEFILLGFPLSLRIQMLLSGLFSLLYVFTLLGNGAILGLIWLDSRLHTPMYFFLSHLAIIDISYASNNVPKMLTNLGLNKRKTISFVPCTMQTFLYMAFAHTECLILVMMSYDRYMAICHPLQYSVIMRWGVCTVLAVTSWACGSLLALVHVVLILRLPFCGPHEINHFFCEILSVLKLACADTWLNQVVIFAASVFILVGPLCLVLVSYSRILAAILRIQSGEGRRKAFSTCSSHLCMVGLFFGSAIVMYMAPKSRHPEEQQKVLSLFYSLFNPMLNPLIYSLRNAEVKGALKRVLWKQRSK
In short: as §1

[7] = biological target: T7, OR2A7 (Homo sapiens) (UniProt Q96R45)
T7 sequence (whole entry): T5 sequence (whole entry) with R9T, R238C, V250F
In short: as §1

[8] = biological target: T8, OR2AE1 (Homo sapiens) (UniProt Q8NHA4)
T8 sequence (whole entry): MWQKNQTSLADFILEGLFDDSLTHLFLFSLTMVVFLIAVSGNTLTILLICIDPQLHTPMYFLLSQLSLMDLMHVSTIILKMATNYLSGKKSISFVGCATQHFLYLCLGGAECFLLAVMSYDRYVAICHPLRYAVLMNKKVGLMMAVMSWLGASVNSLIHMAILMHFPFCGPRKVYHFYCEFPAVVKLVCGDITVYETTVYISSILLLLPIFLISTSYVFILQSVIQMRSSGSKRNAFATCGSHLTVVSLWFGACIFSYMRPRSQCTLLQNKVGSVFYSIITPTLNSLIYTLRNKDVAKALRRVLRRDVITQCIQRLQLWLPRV
In short: as §1

[9] = biological target: T9, OR2AG1 (Homo sapiens) (UniProt Q9H205)
T9 sequence (whole entry): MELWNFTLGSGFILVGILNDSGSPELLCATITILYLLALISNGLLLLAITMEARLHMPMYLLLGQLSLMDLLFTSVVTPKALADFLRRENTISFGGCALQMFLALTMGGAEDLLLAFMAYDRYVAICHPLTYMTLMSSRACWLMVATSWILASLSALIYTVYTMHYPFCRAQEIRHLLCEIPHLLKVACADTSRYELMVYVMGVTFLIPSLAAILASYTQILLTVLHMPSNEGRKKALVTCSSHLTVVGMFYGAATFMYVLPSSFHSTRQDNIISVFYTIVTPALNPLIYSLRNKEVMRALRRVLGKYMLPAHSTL
In short: as §1

[10] = biological target: T10, OR2AG2 (Homo sapiens) (UniProt A6NM03)
T10 sequence (whole entry): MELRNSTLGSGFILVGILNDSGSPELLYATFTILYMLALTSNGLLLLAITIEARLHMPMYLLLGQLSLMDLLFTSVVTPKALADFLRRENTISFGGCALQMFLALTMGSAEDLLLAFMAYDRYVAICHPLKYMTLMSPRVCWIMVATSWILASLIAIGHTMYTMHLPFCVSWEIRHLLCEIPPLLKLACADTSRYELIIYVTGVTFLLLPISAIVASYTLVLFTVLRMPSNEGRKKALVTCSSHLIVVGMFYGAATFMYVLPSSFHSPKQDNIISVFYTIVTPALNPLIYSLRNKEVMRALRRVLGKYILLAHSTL
In short: as §1

[11] = biological target: T11, OR2AJ1 (Homo sapiens) (UniProt Q8NGZ0)
T11 sequence (whole entry): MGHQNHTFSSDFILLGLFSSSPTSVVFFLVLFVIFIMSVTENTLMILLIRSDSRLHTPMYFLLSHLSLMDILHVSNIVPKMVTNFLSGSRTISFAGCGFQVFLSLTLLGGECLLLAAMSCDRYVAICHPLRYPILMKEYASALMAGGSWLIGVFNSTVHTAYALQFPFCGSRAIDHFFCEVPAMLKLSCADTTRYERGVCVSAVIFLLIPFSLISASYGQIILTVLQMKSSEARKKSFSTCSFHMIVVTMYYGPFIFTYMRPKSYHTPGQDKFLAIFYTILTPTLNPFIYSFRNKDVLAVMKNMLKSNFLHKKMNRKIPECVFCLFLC
In short: as §1

[12] = biological target: T12, OR2AK2 (Homo sapiens) (UniProt Q8NG84)
T12 sequence (whole entry): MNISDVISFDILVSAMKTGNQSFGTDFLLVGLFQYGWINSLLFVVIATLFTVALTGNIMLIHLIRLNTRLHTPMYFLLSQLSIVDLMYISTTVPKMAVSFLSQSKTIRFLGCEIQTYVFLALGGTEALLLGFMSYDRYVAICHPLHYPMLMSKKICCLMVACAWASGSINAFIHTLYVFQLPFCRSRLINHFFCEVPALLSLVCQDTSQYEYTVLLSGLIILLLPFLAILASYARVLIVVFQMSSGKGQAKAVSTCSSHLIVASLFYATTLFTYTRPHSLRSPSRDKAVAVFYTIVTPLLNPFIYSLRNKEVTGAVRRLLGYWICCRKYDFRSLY
In short: as §1

[13] = biological target: T13, OR2AP1 (Homo sapiens) (UniProt Q8NGE2)
T13 sequence (whole entry): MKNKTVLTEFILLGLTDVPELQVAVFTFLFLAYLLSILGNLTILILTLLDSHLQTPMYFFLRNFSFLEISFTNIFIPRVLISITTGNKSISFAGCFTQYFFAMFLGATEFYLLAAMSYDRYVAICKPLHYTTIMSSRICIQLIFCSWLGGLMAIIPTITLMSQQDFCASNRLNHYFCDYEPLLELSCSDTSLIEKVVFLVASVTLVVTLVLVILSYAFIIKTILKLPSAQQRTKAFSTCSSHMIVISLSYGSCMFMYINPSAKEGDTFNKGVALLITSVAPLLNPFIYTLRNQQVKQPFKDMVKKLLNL
In short: as §1

[14] = biological target: T14, OR2AT4 (Homo sapiens) (UniProt A6NND4)
T14 sequence (whole entry): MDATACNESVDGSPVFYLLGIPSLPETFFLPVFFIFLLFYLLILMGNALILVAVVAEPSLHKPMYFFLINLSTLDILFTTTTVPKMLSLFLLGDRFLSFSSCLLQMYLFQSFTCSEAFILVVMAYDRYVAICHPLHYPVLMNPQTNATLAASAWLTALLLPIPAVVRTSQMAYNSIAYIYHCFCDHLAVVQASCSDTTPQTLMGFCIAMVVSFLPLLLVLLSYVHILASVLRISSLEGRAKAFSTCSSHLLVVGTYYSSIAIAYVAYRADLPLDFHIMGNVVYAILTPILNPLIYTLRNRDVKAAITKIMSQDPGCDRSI
In short: as §1

[15] = biological target: T15, OR2B11 (Homo sapiens) (UniProt Q5JQS5)
T15 sequence (whole entry): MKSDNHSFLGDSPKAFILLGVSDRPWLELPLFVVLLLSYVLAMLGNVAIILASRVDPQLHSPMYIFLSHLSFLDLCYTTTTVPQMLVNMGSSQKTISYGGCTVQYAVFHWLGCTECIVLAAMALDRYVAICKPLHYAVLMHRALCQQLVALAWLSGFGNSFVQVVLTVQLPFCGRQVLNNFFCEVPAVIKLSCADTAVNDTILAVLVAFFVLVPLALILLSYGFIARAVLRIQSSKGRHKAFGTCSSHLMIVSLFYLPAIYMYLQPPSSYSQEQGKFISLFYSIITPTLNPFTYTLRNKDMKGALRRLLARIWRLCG
In short: as §1

[16] = biological target: T16, OR2B2 (Homo sapiens) (UniProt Q9GZK3)
T16 sequence (whole entry): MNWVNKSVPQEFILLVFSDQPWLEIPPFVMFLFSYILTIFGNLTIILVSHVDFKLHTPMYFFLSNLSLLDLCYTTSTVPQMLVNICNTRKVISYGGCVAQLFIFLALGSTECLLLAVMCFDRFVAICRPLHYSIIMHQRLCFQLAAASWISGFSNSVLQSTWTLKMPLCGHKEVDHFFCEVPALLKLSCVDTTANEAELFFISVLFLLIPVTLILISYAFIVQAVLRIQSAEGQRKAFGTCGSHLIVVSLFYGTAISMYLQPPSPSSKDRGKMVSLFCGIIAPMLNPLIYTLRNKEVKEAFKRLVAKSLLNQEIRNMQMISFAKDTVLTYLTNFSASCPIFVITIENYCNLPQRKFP
In short: as §1

Row | SMILES | odorant receptor agonist call [1] | odorant receptor agonist call [2] | odorant receptor agonist call [3] | odorant receptor agonist call [4] | odorant receptor agonist call [5] | odorant receptor agonist call [6] | odorant receptor agonist call [7] | odorant receptor agonist call [8] | odorant receptor agonist call [9] | odorant receptor agonist call [10] | odorant receptor agonist call [11] | odorant receptor agonist call [12] | odorant receptor agonist call [13] | odorant receptor agonist call [14] | odorant receptor agonist call [15] | odorant receptor agonist call [16]
1 | CCCCCC(S)C(C)CO (stereo not drawn) | inactive | inactive | inactive | inactive | inactive | inactive | inactive | inactive | inactive | inactive | inactive | active | inactive | inactive | inactive | active
2 | CCCCCC(=O)C(C)C(C)=O (stereo not drawn) | inactive | inactive | inactive | inactive | inactive | inactive | inactive | inactive | inactive | inactive | inactive | inactive | inactive | inactive | inactive | inactive
3 | Cc1cnc(C)cn1 |  |  |  |  |  |  | inactive |  |  |  |  |  |  |  |  | 
